Experimental data reported in article PMC10693208 (Evolutionary Bioinformatics Online, 2023).
Values joined by “and” are separate entries in the source; they are usually repeats but may differ in a detail not shown here. Equal entries are not always repeated. Where two headings read alike, the source gives them in different places.

Legend:
EGFR^T790M = EGFR^T790M (Homo sapiens, UniProt P00533, T790M); test: In vitro EGFR kinase inhibition; format: biochemical
H1975 cells = test: MTT cytotoxicity, H1975; format: cell-based; details: Homo sapiens, NCI-H1975, read-out: H1975 IC50
EGFR^WT = EGFR^WT (Homo sapiens, UniProt P00533); test: In vitro EGFR kinase inhibition; format: biochemical
Sequence of EGFR^WT (P00533 25-1210): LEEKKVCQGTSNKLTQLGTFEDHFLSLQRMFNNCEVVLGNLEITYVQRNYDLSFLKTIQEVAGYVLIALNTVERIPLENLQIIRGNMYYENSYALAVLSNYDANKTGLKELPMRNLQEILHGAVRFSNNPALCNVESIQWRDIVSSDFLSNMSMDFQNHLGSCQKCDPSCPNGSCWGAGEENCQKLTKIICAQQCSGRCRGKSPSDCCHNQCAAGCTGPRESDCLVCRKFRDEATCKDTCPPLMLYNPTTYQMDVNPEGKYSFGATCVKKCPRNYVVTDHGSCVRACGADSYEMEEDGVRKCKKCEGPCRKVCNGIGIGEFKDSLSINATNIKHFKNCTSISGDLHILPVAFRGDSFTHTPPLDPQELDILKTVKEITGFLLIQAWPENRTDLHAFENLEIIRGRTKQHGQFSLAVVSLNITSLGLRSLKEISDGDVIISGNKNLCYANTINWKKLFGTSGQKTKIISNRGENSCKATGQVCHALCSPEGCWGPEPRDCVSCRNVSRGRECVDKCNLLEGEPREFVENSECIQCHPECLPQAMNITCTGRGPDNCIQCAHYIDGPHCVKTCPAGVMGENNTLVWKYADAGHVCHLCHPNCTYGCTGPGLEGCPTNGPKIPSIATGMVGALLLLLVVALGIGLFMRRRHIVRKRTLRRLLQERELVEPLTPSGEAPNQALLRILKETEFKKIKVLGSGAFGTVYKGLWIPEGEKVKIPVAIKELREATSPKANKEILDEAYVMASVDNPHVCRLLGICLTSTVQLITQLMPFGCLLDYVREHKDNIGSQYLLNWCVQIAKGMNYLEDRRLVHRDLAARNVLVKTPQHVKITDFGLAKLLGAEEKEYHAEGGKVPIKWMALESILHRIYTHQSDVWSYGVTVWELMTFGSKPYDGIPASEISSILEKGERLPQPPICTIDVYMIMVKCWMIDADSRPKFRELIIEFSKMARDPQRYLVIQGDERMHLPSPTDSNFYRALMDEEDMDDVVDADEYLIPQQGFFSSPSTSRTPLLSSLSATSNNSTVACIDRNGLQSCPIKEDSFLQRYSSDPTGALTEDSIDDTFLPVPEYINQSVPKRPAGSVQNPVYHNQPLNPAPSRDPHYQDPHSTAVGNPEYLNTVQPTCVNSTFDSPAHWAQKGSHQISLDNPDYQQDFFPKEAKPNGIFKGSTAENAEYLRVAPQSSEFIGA

Bcl-2 = test: RT-PCR, Bcl-2 level in HCT-116 cells; format: cell-based, human
HCT-116 cells [1] = test: MTT cytotoxicity, HCT-116; format: cell-based, human
BAX = test: RT-PCR, BAX level in HCT-116 cells; format: cell-based, human; details: HCT-116 treated with 23.3 µM, vs control cells = 1
Method in brief: (§1)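 Total RNA extracted from HCT-116 cells after test compound exposure using a commercial extraction kit. Transcript levels were measured by RT-PCR with SYBR Green master mix. Expression was compared with untreated control cells, taken as 1, and reported as fold change.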

Casp9 = test: RT-PCR, Casp9 level in HCT-116 cells; format: cell-based, human; details: HCT-116 treated with 23.3 µM, vs control cells = 1
Method in brief: as §1

HCT-116 cells [2] = test: Flow cytometric analysis of apoptosis; format: cell-based, human
Casp3 = test: RT-PCR, Casp3 level in HCT-116 cells; format: cell-based, human; details: HCT-116 treated with 23.3 µM, vs control cells = 1
Method in brief: as §1

[3] = Homo sapiens, HCT-116, read-out: HCT-116 IC50, MTT, erlotinib as reference
[4] = read-out: HCT-116 IC50, MTT, erlotinib as reference

Sequence of EGFR^T790M (P00533 25-1210 T790M): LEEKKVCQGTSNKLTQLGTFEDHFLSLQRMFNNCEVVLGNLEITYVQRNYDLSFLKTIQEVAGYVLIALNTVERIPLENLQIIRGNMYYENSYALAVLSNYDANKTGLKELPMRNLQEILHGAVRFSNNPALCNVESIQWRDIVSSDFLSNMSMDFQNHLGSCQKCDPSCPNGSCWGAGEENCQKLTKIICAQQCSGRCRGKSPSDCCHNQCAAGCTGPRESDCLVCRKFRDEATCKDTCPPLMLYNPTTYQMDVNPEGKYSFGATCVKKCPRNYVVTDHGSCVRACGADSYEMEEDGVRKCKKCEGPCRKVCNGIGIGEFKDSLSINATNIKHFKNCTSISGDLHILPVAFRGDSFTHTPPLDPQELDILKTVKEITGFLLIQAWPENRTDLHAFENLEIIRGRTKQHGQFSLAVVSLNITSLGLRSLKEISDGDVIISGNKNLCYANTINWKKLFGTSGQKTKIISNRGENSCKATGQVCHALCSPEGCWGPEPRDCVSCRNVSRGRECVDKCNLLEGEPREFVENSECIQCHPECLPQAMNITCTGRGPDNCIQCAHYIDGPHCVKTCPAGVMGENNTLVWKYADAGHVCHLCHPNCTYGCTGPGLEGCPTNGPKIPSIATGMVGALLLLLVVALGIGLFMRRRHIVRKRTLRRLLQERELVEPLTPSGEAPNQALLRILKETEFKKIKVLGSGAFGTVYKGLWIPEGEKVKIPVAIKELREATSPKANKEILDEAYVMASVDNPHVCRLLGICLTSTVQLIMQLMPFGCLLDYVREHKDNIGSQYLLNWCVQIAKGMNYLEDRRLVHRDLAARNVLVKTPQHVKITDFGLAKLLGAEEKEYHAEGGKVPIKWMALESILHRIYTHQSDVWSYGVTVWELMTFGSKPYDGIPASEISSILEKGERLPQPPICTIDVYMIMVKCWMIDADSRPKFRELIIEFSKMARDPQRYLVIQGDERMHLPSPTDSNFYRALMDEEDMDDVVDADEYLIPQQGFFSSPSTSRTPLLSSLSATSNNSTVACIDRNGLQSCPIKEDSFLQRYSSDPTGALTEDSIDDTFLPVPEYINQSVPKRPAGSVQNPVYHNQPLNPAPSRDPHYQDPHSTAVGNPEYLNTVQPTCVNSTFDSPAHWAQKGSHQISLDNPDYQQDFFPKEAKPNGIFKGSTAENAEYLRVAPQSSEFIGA

| Structure (SMILES) | IC50 (EGFR^T790M) | IC50 (H1975 cells) | IC50 (EGFR^WT) | Bcl-2 reduction compared to the control (Bcl-2; HCT-116, reduction factor) | RT-PCR Fold change Bcl-2 (Bcl-2; HCT-116 treated with 23.3 µM, vs control cells = 1) | IC50 (HCT-116 cells [1]; [3]) | selectivity index (SI), HCT-116 (HCT-116 cells [1]; SI = IC50 normal cells (Vero) / IC50 cancer cells) | IC50 (HCT-116 cells [1]; [4]) | RT-PCR Fold change BAX (BAX) | RT-PCR Fold change Casp9 (Casp9) | increase of the total percentage of apoptotic cells vs control (HCT-116 cells [2]; HCT-116) | Apoptosis, Early (HCT-116 cells [2]; HCT-116, 72 h, Annexin V/PI) | Apoptosis, Late (HCT-116 cells [2]; HCT-116, 72 h, Annexin V/PI) | Necrosis (HCT-116 cells [2]; HCT-116, 72 h, Annexin V/PI) | RT-PCR Fold change Casp3 (Casp3) |
| --- | --- | --- | --- | --- | --- | --- | --- | --- | --- | --- | --- | --- | --- | --- | --- |
| Cn1cnc2c1c(=O)n(CC(=O)Nc1c(Cl)cccc1Cl)c(=O)n2C [Compound T-1-DOCA, N-(2,6-Dichlorophenyl)-2-(3,7-dimethyl-2,6-dioxo-2,3,6,7-tetrahydro-1H-purin-1-yl)acetamide] | 0.269 µM | 14.1 µM | 0.0569 µM | 2 fold | 0.521 | 23.4 µM | 4.1 | 23.3 µM | 5.522 | 2.2 and 2.238 | ~10 folds | 8.55% | 18.07% | 3.09% | 3.8 and 3.829 |
| C#Cc1cccc(Nc2ncnc3cc(OCCOC)c(OCCOC)cc23)c1 [Erlotinib, reference compound] | – | – | – | – | – | 17.8 µM | – | 17.9 µM | – | – | – | – | – | – | – |
